Data reported in ChEMBL document CHEMBL1165950, “Design and synthesis of new potent anticancer pyrazoles with high FLT3 kinase inhibitory selectivity” (Bioorg Med Chem, 2010).

How the values were obtained:
Format in all cases: functional
SF-539 = test: Cytotoxicity against human SF539 cells assessed as cell growth at 10 uM; conditions: read-out: Activity
Outline: (§1)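 NCI-60 screen: cells grown in RPMI 1640 with 5% FBS and 2 mM L-glutamine, plated at 5000–40,000 cells/well according to doubling time, and preincubated 24 h at 37 °C, 5% CO2. The single 10 µM dose (DMSO stock) was added, then incubated 48 h. Cells were TCA-fixed and stained with 0.4% SRB, read at 515 nm, and growth % calculated against time-zero and control plates.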

SNB-19 = test: Cytotoxicity against human SNB19 cells assessed as cell growth at 10 uM; conditions: read-out: Activity; outline: as §1
SNB-75 = test: Cytotoxicity against human SNB75 cells assessed as cell growth at 10 uM; conditions: read-out: Activity; outline: as §1
U-251 = test: Cytotoxicity against human U251 cells assessed as cell growth at 10 uM; conditions: read-out: Activity; outline: as §1
LOX IMVI = test: Cytotoxicity against human LOXIMVI cells assessed as cell growth at 10 uM; conditions: read-out: Activity; outline: as §1
Malme-3M = test: Cytotoxicity against human MALME-3M cells assessed as cell growth at 10 uM; conditions: read-out: Activity; outline: as §1
M14 = test: Cytotoxicity against human M14 cells assessed as cell growth at 10 uM; conditions: read-out: Activity; outline: as §1
MDA-MB-435 = test: Cytotoxicity against human MDA-MB-435 cells assessed as cell growth at 10 uM; conditions: read-out: Activity; outline: as §1
SK-MEL-2 = test: Cytotoxicity against human SK-MEL-2 cells assessed as cell growth at 10 uM; conditions: read-out: Activity; outline: as §1
SK-MEL-28 = test: Cytotoxicity against human SK-MEL-28 cells assessed as cell growth at 10 uM; conditions: read-out: Activity; outline: as §1
SK-MEL-5 = test: Cytotoxicity against human SK-MEL-5 cells assessed as cell growth at 10 uM; conditions: read-out: Activity; outline: as §1
UACC-257 = test: Cytotoxicity against human UACC257 cells assessed as cell growth at 10 uM; conditions: read-out: Activity; outline: as §1
UACC-62 = test: Cytotoxicity against human UACC62 cells assessed as cell growth at 10 uM; conditions: read-out: Activity; outline: as §1
IGROV-1 = test: Cytotoxicity against human IGROV1 cells assessed as cell growth at 10 uM; conditions: read-out: Activity
Outline: (§2)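 Single-dose NCI-60 screen at 10 µM. Cells were grown in RPMI 1640 with 5% FBS and 2 mM L-glutamine, then treated for 48 h at 37 °C. Protein was measured by SRB staining with absorbance at 515 nm. Percentage growth was recorded, and inhibition percentage was calculated as 100 minus growth percentage.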

OVCAR-3 = test: Cytotoxicity against human OVCAR-3 cells assessed as cell growth at 10 uM; conditions: read-out: Activity; outline: as §1
OVCAR-4 = test: Cytotoxicity against human OVCAR4 cells assessed as cell growth at 10 uM; conditions: read-out: Activity; outline: as §1
OVCAR-5 = test: Cytotoxicity against human OVCAR5 cells assessed as cell growth at 10 uM; conditions: read-out: Activity; outline: as §1
OVCAR-8 = test: Cytotoxicity against human OVCAR8 cells assessed as cell growth at 10 uM; conditions: read-out: Activity; outline: as §1
NCI/ADR-RES = test: Cytotoxicity against human NCI/ADR-RES cells assessed as cell growth at 10 uM; conditions: read-out: Activity; outline: as §1
SK-OV-3 = test: Cytotoxicity against human SKOV3 cells assessed as cell growth at 10 uM; conditions: read-out: Activity; outline: as §1
786-0 = test: Cytotoxicity against human 786-0 cells assessed as cell growth at 10 uM; conditions: read-out: Activity; outline: as §2
A498 = test: Cytotoxicity against human A498 cells assessed as cell growth at 10 uM; conditions: read-out: Activity; outline: as §2
ACHN = test: Cytotoxicity against human ACHN cells assessed as cell growth at 10 uM; conditions: read-out: Activity; outline: as §2
CAKI-1 = test: Cytotoxicity against human Caki1 cells assessed as cell growth at 10 uM; conditions: read-out: Activity; outline: as §2
RXF 393 = test: Cytotoxicity against human RXF393 cells assessed as cell growth at 10 uM; conditions: read-out: Activity; outline: as §1
SN12C = test: Cytotoxicity against human SN12C cells assessed as cell growth at 10 uM; conditions: read-out: Activity; outline: as §1
TK-10 = test: Cytotoxicity against human TK10 cells assessed as cell growth at 10 uM; conditions: read-out: Activity; outline: as §1
UO-31 = test: Cytotoxicity against human UO31 cells assessed as cell growth at 10 uM; conditions: read-out: Activity; outline: as §1
PC-3 = test: Cytotoxicity against human PC3 cells assessed as cell growth at 10 uM; conditions: read-out: Activity; outline: as §1
DU-145 = test: Cytotoxicity against human DU145 cells assessed as cell growth at 10 uM; conditions: read-out: Activity; outline: as §2
MCF7 = test: Cytotoxicity against human MCF7 cells assessed as cell growth at 10 uM; conditions: read-out: Activity; outline: as §1
MDA-MB-231 = test: Cytotoxicity against human MDA-MB-231 cells assessed as cell growth at 10 uM; conditions: read-out: Activity; outline: as §1
[1] = Cytotoxicity against human Hs 578T cells assessed as cell growth at 10 uM; conditions: read-out: Activity; outline: as §2
BT-549 = test: Cytotoxicity against human BT549 cells assessed as cell growth at 10 uM; conditions: read-out: Activity; outline: as §2
T47D = test: Cytotoxicity against human T47D cells assessed as cell growth at 10 uM; conditions: read-out: Activity; outline: as §1
MDA-MB-468 = test: Cytotoxicity against human MDA-MB-468 cells assessed as cell growth at 10 uM; conditions: read-out: Activity; outline: as §1
[2] = Growth inhibition of human NCI60 cells at 10 uM after 48 hrs by sulforhodamine B assay relative to control; conditions: NCI60, 48 h, read-out: GI
Outline: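 Single-dose NCI screen at 10 µM across the 60-line panel, 48 h exposure at 37 °C after a 24 h preincubation. Adherent cells were fixed with cold TCA and stained with 0.4% SRB, and absorbance was read at 515 nm. Inhibition % was taken as 100 minus growth %, and the mean across all lines was reported.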

CCRF-CEM = test: Cytotoxicity against human CCRF-CEM cells assessed as cell growth at 10 uM; conditions: read-out: Activity; outline: as §2
HL-60(TB) = test: Cytotoxicity against human HL-60(TB) cells assessed as cell growth at 10 uM; conditions: read-out: Activity
Outline: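 NCI 60-cell panel screen at a single concentration of 10 µM. Cells are grown in RPMI 1640 with 5% FBS and 2 mM L-glutamine and read by SRB protein staining at 515 nm. Percent growth is measured relative to time-zero and untreated controls; inhibition % is 100 minus growth %.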

K562 = test: Cytotoxicity against human K562 cells assessed as cell growth at 10 uM; conditions: read-out: Activity; outline: as §2
MOLT-4 = test: Cytotoxicity against human MOLT4 cells assessed as cell growth at 10 uM; conditions: read-out: Activity; outline: as §1
[3] = Cytotoxicity against human […] cells assessed as cell growth at 10 uM; conditions: read-out: Activity; outline: as §1
SR = test: Cytotoxicity against human SR cells assessed as cell growth at 10 uM; conditions: read-out: Activity; outline: as §1
A549 = test: Cytotoxicity against human A549 cells assessed as cell growth at 10 uM; conditions: read-out: Activity; outline: as §2
EKVX = test: Cytotoxicity against human EKVX cells assessed as cell growth at 10 uM; conditions: read-out: Activity; outline: as §2
HOP-62 = test: Cytotoxicity against human HOP62 cells assessed as cell growth at 10 uM; conditions: read-out: Activity; outline: as §2
HOP-92 = test: Cytotoxicity against human HOP92 cells assessed as cell growth at 10 uM; conditions: read-out: Activity; outline: as §2
NCI-H226 = test: Cytotoxicity against human NCI-H226 cells assessed as cell growth at 10 uM; conditions: read-out: Activity; outline: as §1
NCI-H23 = test: Cytotoxicity against human NCI-H23 cells assessed as cell growth at 10 uM; conditions: read-out: Activity; outline: as §1
NCI-H322M = test: Cytotoxicity against human NCI-H322M cells assessed as cell growth at 10 uM; conditions: read-out: Activity; outline: as §1
NCI-H460 = test: Cytotoxicity against human NCI-H460 cells assessed as cell growth at 10 uM; conditions: read-out: Activity; outline: as §1
NCI-H522 = test: Cytotoxicity against human NCI-H522 cells assessed as cell growth at 10 uM; conditions: read-out: Activity; outline: as §1
COLO 205 = test: Cytotoxicity against human COLO205 cells assessed as cell growth at 10 uM; conditions: read-out: Activity; outline: as §2
HCC 2998 = test: Cytotoxicity against human HCC2998 cells assessed as cell growth at 10 uM; conditions: read-out: Activity; outline: as §2
HCT-116 = test: Cytotoxicity against human HCT116 cells assessed as cell growth at 10 uM; conditions: read-out: Activity; outline: as §2
HCT-15 = test: Cytotoxicity against human HCT15 cells assessed as cell growth at 10 uM; conditions: read-out: Activity; outline: as §2
HT-29 = test: Cytotoxicity against human HT-29 cells assessed as cell growth at 10 uM; conditions: read-out: Activity; outline: as §2
KM12 = test: Cytotoxicity against human KM12 cells assessed as cell growth at 10 uM; conditions: read-out: Activity; outline: as §1
SW-620 = test: Cytotoxicity against human SW620 cells assessed as cell growth at 10 uM; conditions: read-out: Activity; outline: as §1
SF-268 = test: Cytotoxicity against human SF268 cells assessed as cell growth at 10 uM; conditions: read-out: Activity; outline: as §1
SF-295 = test: Cytotoxicity against human SF295 cells assessed as cell growth at 10 uM; conditions: read-out: Activity; outline: as §1

With `COc1cc(C)cc(-c2nn(CC#N)cc2-c2ccnc(-c3cccc(NC(C)=O)c3)c2)c1` the growth at 10 µM (SF-539) was 84.5%, the growth at 10 µM (SNB-19) was 89.6% and the growth at 10 µM (SNB-75) was 72.4%. For the same compound, the growth at 10 µM (U-251) was 94.3%, the growth at 10 µM (LOX IMVI) was 97.5% and the growth at 10 µM (Malme-3M) was 108%. It also gave a growth at 10 µM (M14) of 96.3%, a growth at 10 µM (MDA-MB-435) of 99.6% and a growth at 10 µM (SK-MEL-2) of 92.1%. For the same compound, the growth at 10 µM (SK-MEL-28) was 104%, the growth at 10 µM (SK-MEL-5) was 36.9% and the growth at 10 µM (UACC-257) was 89.7%. The growth at 10 µM (UACC-62) was 81.7%, the growth at 10 µM (IGROV-1) was 98.4% and the growth at 10 µM (OVCAR-3) was 109%. For the same compound, the growth at 10 µM (OVCAR-4) was 99.7%, the growth at 10 µM (OVCAR-5) was 91.6% and the growth at 10 µM (OVCAR-8) was 88%. For the same compound, the growth at 10 µM (NCI/ADR-RES) was 87.3%, the growth at 10 µM (SK-OV-3) was 93.3% and the growth at 10 µM (786-0) was 84%. The growth at 10 µM (A498) was 74.2%, the growth at 10 µM (ACHN) was 88% and the growth at 10 µM (CAKI-1) was 77.3%. It also gave a growth at 10 µM (RXF 393) of 81.5%, a growth at 10 µM (SN12C) of 83% and a growth at 10 µM (TK-10) of 87.1%. The growth at 10 µM (UO-31) was 63.6%, the growth at 10 µM (PC-3) was 85.8% and the growth at 10 µM (DU-145) was 105%. For the same compound, the growth at 10 µM (MCF7) was 85%, the growth at 10 µM (MDA-MB-231) was 86.5% and the growth at 10 µM [1] was 99%. The growth at 10 µM (BT-549) was 79.1%, the growth at 10 µM (T47D) was 79.3% and the growth at 10 µM (MDA-MB-468) was 82.8%. The inhibition of growth at 10 µM [2] was 1.18%, the growth at 10 µM (CCRF-CEM) was 83.9% and the growth at 10 µM (HL-60(TB)) was 74.9%. The growth at 10 µM (K562) was 86.4%, the growth at 10 µM (MOLT-4) was 82.8% and the growth at 10 µM [3] was 73.9%. It also gave a growth at 10 µM (SR) of 80.9%, a growth at 10 µM (A549) of 86.7% and a growth at 10 µM (EKVX) of 101%. For the same compound, the growth at 10 µM (HOP-62) was 98.5%, the growth at 10 µM (HOP-92) was 79.6% and the growth at 10 µM (NCI-H226) was 93.1%. It also gave a growth at 10 µM (NCI-H23) of 95.3%, a growth at 10 µM (NCI-H322M) of 96.9% and a growth at 10 µM (NCI-H460) of 107%. The growth at 10 µM (NCI-H522) was 82.5%, the growth at 10 µM (COLO 205) was 93.5% and the growth at 10 µM (HCC 2998) was 101%. For the same compound, the growth at 10 µM (HCT-116) was 96.4%, the growth at 10 µM (HCT-15) was 94.5% and the growth at 10 µM (HT-29) was 99.4%. It also gave a growth at 10 µM (KM12) of 109%, a growth at 10 µM (SW-620) of 104% and a growth at 10 µM (SF-268) of 97.3%. For the same compound, the growth at 10 µM (SF-295) was 102%.
